Laboratory results: ChEMBL document CHEMBL3739273, “Synthesis, biological activity evaluation and molecular docking studies of novel coumarin substituted thiazolyl-3-aryl-pyrazole-4-carbaldehydes” (Bioorg Med Chem Lett, 2015)
≈ marks a conversion by molar mass, not a printed value. Calls of active or inactive are those of the source. No cut-off for these calls is given here.

Key:
Klebsiella pneumoniae [1] = assay: Bactericidal activity against Klebsiella pneumoniae ATCC 43816 after 24 hrs; format: functional; details: ATCC 43816, 24 h, read-out: MBC99.9
Procedure, shortened: (§1)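 MBC determined by a standard MBC protocol alongside the MIC, with values in µg/mL. Gentamycin sulfate and ampicillin were the references.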

MCF7 = assay: Anticancer activity against human MCF7 cells assessed as cell viability after 48 hrs by MTT assay; format: functional, cell-based; details: MCF7, 48 h
Procedure, shortened: (§2)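 MTT cytotoxicity assay in human DU-145 prostate, MCF-7 breast and HeLa cervical cancer cell lines. Doxorubicin was the reference drug.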

Staphylococcus aureus [2] = assay: Antibacterial activity against methicillin-resistant Staphylococcus aureus NCTC 13616 after 24 hrs by microtiter plate method; format: functional; details: NCTC 13616, 24 h
Bacillus cereus [3] = assay: Antibacterial activity against Bacillus cereus ATCC 14579 assessed as growth inhibition at 100 ug/ml after 24 hrs by agar well diffusion method; format: functional
Procedure, shortened: (§3)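 Agar well diffusion. Compounds were tested at 10, 20, 100, 200 and 300 µg/mL, and the zone of inhibition was measured in mm. Gentamycin sulfate was the reference drug.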

Bacillus spizizenii [4] = assay: Antibacterial activity against Bacillus subtilis ATCC 6633 after 24 hrs by microtiter plate method; format: functional; details: ATCC 6633, 24 h
Procedure, shortened: (§4)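 Test concentrations reported in µg/mL. Gentamycin sulfate and ampicillin were the reference drugs.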

Staphylococcus aureus [5] = assay: Bactericidal activity against methicillin-resistant Staphylococcus aureus NCTC 13616 after 24 hrs; format: functional; details: NCTC 13616, 24 h, read-out: MBC99.9
Procedure, shortened: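 MBC determined by a standard MBC protocol run alongside the MIC determination. Gentamycin sulfate and ampicillin served as reference drugs.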

HeLa [6] = assay: Anticancer activity against human HeLa cells assessed as cell viability at 10 uM after 48 hrs by MTT assay; format: functional, cell-based
Klebsiella pneumoniae [7] = assay: Antibacterial activity against Klebsiella pneumoniae ATCC 43816 assessed as growth inhibition at 100 ug/ml after 24 hrs by agar well diffusion method; format: functional; procedure, shortened: as §3
Escherichia coli [8] = assay: Antibacterial activity against Escherichia coli ATCC 8739 after 24 hrs by microtiter plate method; format: functional; details: ATCC 8739, 24 h; procedure, shortened: as §4
Escherichia coli [9] = assay: Antibacterial activity against Escherichia coli ATCC 8739 assessed as growth inhibition at 100 ug/ml after 24 hrs by agar well diffusion method; format: functional; procedure, shortened: as §3
Proteus vulgaris [10] = assay: Bactericidal activity against Proteus vulgaris ATCC 13315 after 24 hrs; format: functional; details: ATCC 13315, 24 h, read-out: MBC99.9; procedure, shortened: as §1
Bacillus cereus [11] = assay: Bactericidal activity against Bacillus cereus ATCC 14579 after 24 hrs; format: functional; details: ATCC 14579, 24 h, read-out: MBC99.9; procedure, shortened: as §1
Cytochrome P450 2A6 = molecular target: T1, Cytochrome P450 2A6 (Homo sapiens, UniProt P11509); assay: Inhibition of human microsomal CYP2A6; format: ADME
T1 sequence (P11509 whole entry): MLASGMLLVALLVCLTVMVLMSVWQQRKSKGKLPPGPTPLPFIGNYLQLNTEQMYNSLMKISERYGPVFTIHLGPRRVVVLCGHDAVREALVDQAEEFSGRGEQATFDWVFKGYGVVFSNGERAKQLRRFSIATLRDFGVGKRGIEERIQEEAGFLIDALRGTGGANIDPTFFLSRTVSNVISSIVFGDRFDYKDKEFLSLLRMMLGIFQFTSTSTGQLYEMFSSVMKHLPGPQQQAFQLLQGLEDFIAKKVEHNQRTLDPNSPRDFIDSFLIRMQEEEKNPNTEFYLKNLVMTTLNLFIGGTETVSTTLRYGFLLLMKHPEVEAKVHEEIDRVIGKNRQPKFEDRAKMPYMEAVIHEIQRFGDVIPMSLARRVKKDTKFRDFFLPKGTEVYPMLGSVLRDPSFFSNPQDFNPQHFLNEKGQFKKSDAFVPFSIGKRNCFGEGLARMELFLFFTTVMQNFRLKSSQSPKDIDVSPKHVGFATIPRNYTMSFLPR

Proteus vulgaris [12] = assay: Antibacterial activity against Proteus vulgaris ATCC 13315 after 24 hrs by microtiter plate method; format: functional; details: ATCC 13315, 24 h; procedure, shortened: as §4
Bacillus spizizenii [13] = assay: Bactericidal activity against Bacillus subtilis ATCC 6633 after 24 hrs; format: functional; details: ATCC 6633, 24 h, read-out: MBC99.9; procedure, shortened: as §1
Proteus vulgaris [14] = assay: Antibacterial activity against Proteus vulgaris ATCC 13315 assessed as growth inhibition at 100 ug/ml after 24 hrs by agar well diffusion method; format: functional; procedure, shortened: as §3
Staphylococcus aureus [15] = assay: Antibacterial activity against methicillin-resistant Staphylococcus aureus NCTC 13616 assessed as growth inhibition at 100 ug/ml after 24 hrs by agar well diffusion method; format: functional, organism-based
Procedure, shortened: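 Agar well diffusion assay with compounds applied to wells at several concentrations, including the 100 level reported here. The zone of inhibition was measured in mm. Gentamycin sulfate was the standard drug.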

Bacillus spizizenii [16] = assay: Antibacterial activity against Bacillus subtilis ATCC 6633 assessed as growth inhibition at 100 ug/ml after 24 hrs by agar well diffusion method; format: functional, organism-based; procedure, shortened: as §3
[17] = n-Octanol-phosphate buffer partition coefficient, log P of the compound at pH 7.4 after 30 mins by shake flask method; format: physicochemical
Procedure, shortened: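 Shake-flask partition between n-octanol and 50 mM phosphate buffer, pH 7.4. P calculated and expressed as logP.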

Klebsiella pneumoniae [18] = assay: Antibacterial activity against Klebsiella pneumoniae ATCC 43816 after 24 hrs by microtiter plate method; format: functional; details: ATCC 43816, 24 h; procedure, shortened: as §4
Bacillus cereus [19] = assay: Antibacterial activity against Bacillus cereus ATCC 14579 after 24 hrs by microtiter plate method; format: functional; details: ATCC 14579, 24 h; procedure, shortened: as §4
Escherichia coli [20] = assay: Bactericidal activity against Escherichia coli ATCC 8739 after 24 hrs; format: functional; details: ATCC 8739, 24 h, read-out: MBC99.9; procedure, shortened: as §1
HeLa [21] = assay: Anticancer activity against human HeLa cells assessed as cell viability after 48 hrs by MTT assay; format: functional, cell-based; procedure, shortened: as §2
[22] = Anticancer activity against human DU145 cells assessed as cell viability after 48 hrs by MTT assay; format: functional, cell-based; details: DU-145, 48 h; procedure, shortened: as §2
HeLa [23] = assay: Induction of apoptosis in human HeLa cell assessed as nuclear condensation after 24 hrs by Hoechst 33258 staining based fluorescence microscopic analysis; format: functional
Procedure, shortened: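 HeLa cells treated at 10 µM for 24 h, washed with PBS, then stained with Hoechst 33258 ([…]) for 20 min. Chromatin condensation imaged by fluorescence microscopy with a DAPI filter.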

| SMILES | MBC (Klebsiella pneumoniae [1]) [µg/mL] | IC50 (MCF7) [µM] | MIC (Staphylococcus aureus [2]) [µg/mL] | growth inhibition (GI) (Bacillus cereus [3]) | MIC (Bacillus spizizenii [4]) [µg/mL] | MBC (Staphylococcus aureus [5]) [µg/mL] | growth inhibition (GI) (HeLa [6]) | MIC (Escherichia coli [8]) [µg/mL] | MBC (Proteus vulgaris [10]) [µg/mL] | MBC (Bacillus cereus [11]) [µg/mL] | Ki (Cytochrome P450 2A6) [nM] | MIC (Proteus vulgaris [12]) [µg/mL] | MBC (Bacillus spizizenii [13]) [µg/mL] | growth inhibition (GI) (Staphylococcus aureus [15]) | growth inhibition (GI) (Bacillus spizizenii [16]) | logD at 0.5 h [17] | MIC (Klebsiella pneumoniae [18]) [µg/mL] | MIC (Bacillus cereus [19]) [µg/mL] | MBC (Escherichia coli [20]) [µg/mL] | IC50 (HeLa [21]) [µM] | also measured |
| --- | --- | --- | --- | --- | --- | --- | --- | --- | --- | --- | --- | --- | --- | --- | --- | --- | --- | --- | --- | --- | --- |
| O=Cc1cn(-c2nc(-c3cc4cc(Br)ccc4oc3=O)cs2)nc1-c1ccc(Cl)cc1 | 172 (≈ 335 µM) | 85 | 123 (≈ 240 µM) | Active | 120 (≈ 233 µM) | 185 (≈ 361 µM) | Active | 118 (≈ 229 µM) | 250 (≈ 488 µM) | 170 (≈ 332 µM) | 13.2 | 128 (≈ 249 µM) | 175 (≈ 341 µM) | Active | Active | 3.07 | 115 (≈ 224 µM) | 115 (≈ 224 µM) | 230 (≈ 449 µM) | 9.46 | growth inhibition (GI) (Klebsiella pneumoniae [7]): Active; growth inhibition (GI) (Escherichia coli [9]): Active; growth inhibition (GI) (Proteus vulgaris [14]): Active; IC50 [22]: 22.3 µM |
| Cc1ccc(-c2nn(-c3nc(-c4cc5cc(Cl)cc(Cl)c5oc4=O)cs3)cc2C=O)cc1 | 150 (≈ 311 µM) | 14.6 | 116 (≈ 240 µM) | Active | 98.2 (≈ 204 µM) | 230 (≈ 477 µM) | Active | 101 (≈ 210 µM) | 210 (≈ 435 µM) | 150 (≈ 311 µM) | 2.57 | 105 (≈ 218 µM) | 145 (≈ 301 µM) | Active | Active | 3.6 | 101 (≈ 209 µM) | 100 (≈ 208 µM) | 150 (≈ 311 µM) | 5.75 | Activity (HeLa [23]): Active; zone of inhibition at 100 µg/mL (Klebsiella pneumoniae [7]; ATCC 43816, 24 h, read-out: IZ): 20 mm; zone of inhibition at 100 µg/mL (Escherichia coli [9]; ATCC 8739, 24 h, read-out: IZ): 18 mm; zone of inhibition at 100 µg/mL (Proteus vulgaris [14]; ATCC 13315, 24 h, read-out: IZ): 18 mm; IC50 [22]: 14.7 µM |
| O=Cc1cn(-c2nc(-c3cc4cc(Cl)ccc4oc3=O)cs2)nc1-c1ccc(Cl)cc1 | 240 (≈ 512 µM) | 18.7 | 134 (≈ 286 µM) | Active | 112 (≈ 240 µM) | 265 (≈ 566 µM) | Active | 126 (≈ 270 µM) | 260 (≈ 555 µM) | 165 (≈ 352 µM) | 16.6 | 131 (≈ 279 µM) | 165 (≈ 352 µM) | Active | Active | 3.06 | 117 (≈ 251 µM) | 111 (≈ 237 µM) | 250 (≈ 534 µM) | 9.51 | growth inhibition (GI) (Klebsiella pneumoniae [7]): Active; growth inhibition (GI) (Escherichia coli [9]): Active; growth inhibition (GI) (Proteus vulgaris [14]): Active; IC50 [22]: 14.9 µM |
